Measured values reported in ChEMBL document CHEMBL4433216, “Discovery of Stereospecific PARP-1 Inhibitor Isoindolinone NMS-P515” (ACS Med Chem Lett, 2019).
pIC50, pKd: −log10 of the molar value. Values after ≈ are worked out from the molar mass of the structure shown.

Key:
[1] = target: T1, Poly [ADP-ribose] polymerase 1 (Homo sapiens, UniProt P09874); experiment: Binding affinity to human recombinant His/GST-tagged PARP1 catalytic domain (655-end residues) by surface plasma resonance method
[2] = target: T1, Poly [ADP-ribose] polymerase 1; experiment: Inhibition of PARP1 in human HeLa cells assessed as reduction in H2O2-induced PAR formation incubated for 30 mins followed by H2O2 addition for 15 mins by immunocytochemistry analysis; assay type: cell-based
[3] = target: T1, Poly [ADP-ribose] polymerase 1; experiment: Displacement of fluorescent probe from human recombinant full length His-tagged PARP1 by fluorescent polarization assay
CAPAN-1 [4] = experiment: Antitumor activity against human Capan1 cells xenografted in Balb athymic Nu/Nu mouse assessed as maximal tumor growth inhibition at 62.5 mg/kg, iv qd for 5 days; assay type: functional; conditions: CAPAN-1, iv, 120 h, read-out: TGI
How it was run: (§1)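 Capan-1 pancreatic xenograft. Temozolomide was given alone at 62.5 mg/kg iv once daily for 5 days. Maximal tumor growth inhibition and maximum body weight loss were recorded.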

[5] = Toxicity in human Capan1 cells xenografted Balb athymic Nu/Nu mouse assessed as maximum weight loss at 62.5 mg/kg, iv qd for 5 days; assay type: organism-based; conditions: in vivo, 120 h; how it was run: as §1
CAPAN-1 [6] = experiment: animal or person; conditions: Mus musculus, CAPAN-1, po, 288 h, read-out: GI
in vitro [7] = experiment: in vitro; set-up: dose or concentration left out as unconfirmed; conditions: rat, hepatocytes
[8] = Permeability of the compound in pH 7.4 HBSS buffer assessed as percentage remained in membrane at 10 uM incubated for 4 hrs by LC-MS/MS based PAMPA method; assay type: ADME; conditions: pH 7.4, 4 h
[9] = Cmax in Balb Nu/Nu mouse at 10 mg/kg, iv measured upto 24 hrs by HPLC-MS-MS analysis; assay type: ADME, organism-based; set-up: dose 10 mg/kg, route intravenous; conditions: in vivo
in vitro [10] = experiment: in vitro; set-up: dose or concentration left out as unconfirmed; conditions: human, liver microsomes
[11] = Toxicity in human Capan1 cells xenografted Balb athymic Nu/Nu mouse assessed as maximum weight loss at 80 mg/kg, po qd administered for 12 days; assay type: organism-based; conditions: in vivo, 288 h
How it was run: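 BRCA-2 mutated Capan-1 pancreatic xenograft. The PARP-1 inhibitor was given orally as a methocel suspension at 80 mg/kg once daily for 12 days. Read-outs were maximal tumor growth inhibition and maximum body weight loss.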

[12] = Oral bioavailability in Balb Nu/Nu mouse at 10 mg/kg measured upto 24 hrs by HPLC-MS-MS analysis; assay type: ADME, organism-based; conditions: in vivo
How it was run: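 Oral PK in Harlan Nu/Nu mice, n = 3 per study, dosed per os at 10 mg/kg as a 0.5% methocel suspension. Bioavailability derived from oral versus iv exposure (AUC∞), with iv dosing in the same mouse strain.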

[13] = Solubility in pH 7 ammonium acetate buffer by LC-MS/MS analysis; assay type: physicochemical
in vitro [14] = conditions: mouse, plasma
[15] = Toxicity in human Capan1 cells xenografted Balb athymic Nu/Nu mouse assessed as maximum body weight loss at 80 mg/kg, po qd administered for 12 days co-treated with 62.5 mg/kg, iv qd temozolomide for 5 days starting from day 3; conditions: in vivo
[16] = Cmax in Balb Nu/Nu mouse at 10 mg/kg, po measured upto 24 hrs by HPLC-MS-MS analysis; assay type: ADME, organism-based; set-up: dose 10 mg/kg, route oral; conditions: in vivo
[17] = Permeability of the compound in pH 7.4 HBSS at 10 uM incubated for 4 hrs by LC-MS/MS based PAMPA method; assay type: ADME; conditions: read-out: permeability
[18] = target: T2, Poly [ADP-ribose] polymerase tankyrase-1 (Homo sapiens, UniProt O95271); experiment: Displacement of fluorescent probe from human recombinant His-tagged TNKS1 catalytic domain (1091-1325 residues) by fluorescent polarization assay
T2 sequence (O95271 whole entry): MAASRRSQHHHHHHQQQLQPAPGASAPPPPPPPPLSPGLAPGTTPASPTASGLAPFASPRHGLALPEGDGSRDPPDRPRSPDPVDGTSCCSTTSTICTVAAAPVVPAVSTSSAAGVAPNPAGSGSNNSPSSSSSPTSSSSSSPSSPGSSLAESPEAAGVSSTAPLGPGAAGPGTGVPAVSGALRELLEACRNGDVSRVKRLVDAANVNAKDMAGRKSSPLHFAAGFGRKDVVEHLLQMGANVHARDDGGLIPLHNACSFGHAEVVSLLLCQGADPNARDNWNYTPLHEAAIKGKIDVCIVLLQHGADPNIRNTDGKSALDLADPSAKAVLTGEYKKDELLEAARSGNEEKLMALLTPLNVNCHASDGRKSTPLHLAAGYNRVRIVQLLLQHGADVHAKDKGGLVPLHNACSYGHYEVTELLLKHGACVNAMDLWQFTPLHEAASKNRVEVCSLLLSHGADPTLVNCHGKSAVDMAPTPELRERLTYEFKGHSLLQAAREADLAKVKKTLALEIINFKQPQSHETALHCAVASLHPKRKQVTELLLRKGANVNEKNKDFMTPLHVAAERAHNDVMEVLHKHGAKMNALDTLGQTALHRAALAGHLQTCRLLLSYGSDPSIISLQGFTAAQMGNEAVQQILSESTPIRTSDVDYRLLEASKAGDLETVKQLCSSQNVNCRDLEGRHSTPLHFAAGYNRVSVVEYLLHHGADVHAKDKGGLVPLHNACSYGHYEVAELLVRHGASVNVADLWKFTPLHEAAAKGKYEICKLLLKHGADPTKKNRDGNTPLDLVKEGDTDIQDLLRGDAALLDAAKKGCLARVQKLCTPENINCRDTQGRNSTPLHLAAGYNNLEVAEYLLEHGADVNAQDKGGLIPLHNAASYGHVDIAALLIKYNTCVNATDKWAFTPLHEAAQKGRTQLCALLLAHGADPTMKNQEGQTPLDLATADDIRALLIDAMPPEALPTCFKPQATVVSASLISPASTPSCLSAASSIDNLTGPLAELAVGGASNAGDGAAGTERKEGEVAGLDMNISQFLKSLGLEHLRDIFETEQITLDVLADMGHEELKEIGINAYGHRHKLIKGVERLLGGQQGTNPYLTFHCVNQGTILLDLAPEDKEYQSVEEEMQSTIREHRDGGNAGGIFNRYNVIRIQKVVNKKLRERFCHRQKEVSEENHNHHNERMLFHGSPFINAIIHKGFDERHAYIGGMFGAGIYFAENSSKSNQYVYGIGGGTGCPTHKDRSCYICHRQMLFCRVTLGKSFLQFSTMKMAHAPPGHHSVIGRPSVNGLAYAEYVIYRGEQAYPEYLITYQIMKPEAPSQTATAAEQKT
How it was run: (§2)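 Fluorescence polarization displacement assay measuring probe displacement from each ARTD enzyme. Results expressed as K_D.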

Cytochrome P450 2B6 = target: T3, Cytochrome P450 2B6 (Homo sapiens, UniProt P20813); experiment: Inhibition of CYP2B6 (unknown origin); assay type: ADME
T3 sequence (P20813 whole entry): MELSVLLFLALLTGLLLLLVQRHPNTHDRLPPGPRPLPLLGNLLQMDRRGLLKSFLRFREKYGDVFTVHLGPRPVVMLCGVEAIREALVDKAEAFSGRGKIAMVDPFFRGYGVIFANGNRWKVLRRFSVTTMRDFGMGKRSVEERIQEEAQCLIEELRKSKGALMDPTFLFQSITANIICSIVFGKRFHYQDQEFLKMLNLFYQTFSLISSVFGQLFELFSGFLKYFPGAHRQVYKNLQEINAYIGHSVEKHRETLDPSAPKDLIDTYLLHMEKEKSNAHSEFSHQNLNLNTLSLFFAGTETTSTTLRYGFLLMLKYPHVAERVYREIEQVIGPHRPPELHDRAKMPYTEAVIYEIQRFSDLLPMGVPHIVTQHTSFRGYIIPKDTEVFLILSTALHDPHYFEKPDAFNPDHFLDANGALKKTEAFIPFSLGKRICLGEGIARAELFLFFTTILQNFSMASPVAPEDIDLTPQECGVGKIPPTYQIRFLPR
How it was run: (§3)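 Screen of eight P450 cytochrome isoforms, with IC50 determined for each isoform.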

[19] = Half life in Balb Nu/Nu mouse at 10 mg/kg, po measured upto 24 hrs by HPLC-MS-MS analysis; assay type: ADME, organism-based; conditions: in vivo
[20] = AUC (0 to infinity) in Balb Nu/Nu mouse at 10 mg/kg, iv measured upto 24 hrs by HPLC-MS-MS analysis; assay type: ADME, organism-based; set-up: dose 10 mg/kg, time infinity, route intravenous; conditions: in vivo
[21] = AUC (0 to infinity) in Balb Nu/Nu mouse at 10 mg/kg, po measured upto 24 hrs by HPLC-MS-MS analysis; assay type: ADME, organism-based; set-up: dose 10 mg/kg, route oral, time infinity; conditions: in vivo
[22] = target: T4, Protein mono-ADP-ribosyltransferase PARP3 (Homo sapiens, UniProt Q9Y6F1); experiment: Displacement of fluorescent probe from human recombinant His/GST-tagged PARP3 by fluorescent polarization assay; how it was run: as §2
T4 sequence (Q9Y6F1 whole entry): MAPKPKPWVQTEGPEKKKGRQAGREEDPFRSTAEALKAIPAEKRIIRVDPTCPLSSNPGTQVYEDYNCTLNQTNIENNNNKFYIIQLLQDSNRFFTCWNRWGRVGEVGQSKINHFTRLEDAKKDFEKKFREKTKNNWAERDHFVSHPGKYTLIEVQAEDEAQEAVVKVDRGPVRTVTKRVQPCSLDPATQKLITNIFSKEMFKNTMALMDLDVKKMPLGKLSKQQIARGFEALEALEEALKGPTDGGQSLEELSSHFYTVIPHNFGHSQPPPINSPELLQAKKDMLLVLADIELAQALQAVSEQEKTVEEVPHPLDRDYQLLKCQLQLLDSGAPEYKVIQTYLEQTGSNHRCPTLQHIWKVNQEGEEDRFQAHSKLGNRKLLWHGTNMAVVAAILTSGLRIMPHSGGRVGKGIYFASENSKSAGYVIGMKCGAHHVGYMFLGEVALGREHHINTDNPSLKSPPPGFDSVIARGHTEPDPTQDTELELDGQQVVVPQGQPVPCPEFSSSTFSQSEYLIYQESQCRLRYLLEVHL

[23] = target: Poly [ADP-ribose] polymerase 2 (Homo sapiens, UniProt Q9UGN5); experiment: Displacement of fluorescent probe from human recombinant full length His-tagged PARP2 by fluorescent polarization assay; how it was run: as §2
[24] = Half life in Balb Nu/Nu mouse at 10 mg/kg, iv measured upto 24 hrs by HPLC-MS-MS analysis; assay type: ADME, organism-based; conditions: in vivo
Cytochrome P450 2D6 = Cytochrome P450 2D6 (Homo sapiens, UniProt P10635); experiment: Inhibition of CYP2D6 (unknown origin); assay type: ADME; how it was run: as §3
[25] = Half life in Balb Nu/Nu mouse at 5 mg/kg, iv measured upto 24 hrs by HPLC-MS-MS analysis; assay type: ADME, organism-based; conditions: in vivo
[26] = Cmax in Balb Nu/Nu mouse at 5 mg/kg, iv measured upto 24 hrs by HPLC-MS-MS analysis; assay type: ADME, organism-based; set-up: dose 5 mg/kg, route intravenous; conditions: in vivo
[27] = AUC (0 to infinity) in Balb Nu/Nu mouse at 5 mg/kg, iv measured upto 24 hrs by HPLC-MS-MS analysis; assay type: ADME, organism-based; set-up: dose 5 mg/kg, time infinity, route intravenous; conditions: in vivo
in vivo = conditions: Balb Nu/Nu, mouse, iv, 5 mg/kg

T1 sequence (P09874 whole entry, the tested form may be a part): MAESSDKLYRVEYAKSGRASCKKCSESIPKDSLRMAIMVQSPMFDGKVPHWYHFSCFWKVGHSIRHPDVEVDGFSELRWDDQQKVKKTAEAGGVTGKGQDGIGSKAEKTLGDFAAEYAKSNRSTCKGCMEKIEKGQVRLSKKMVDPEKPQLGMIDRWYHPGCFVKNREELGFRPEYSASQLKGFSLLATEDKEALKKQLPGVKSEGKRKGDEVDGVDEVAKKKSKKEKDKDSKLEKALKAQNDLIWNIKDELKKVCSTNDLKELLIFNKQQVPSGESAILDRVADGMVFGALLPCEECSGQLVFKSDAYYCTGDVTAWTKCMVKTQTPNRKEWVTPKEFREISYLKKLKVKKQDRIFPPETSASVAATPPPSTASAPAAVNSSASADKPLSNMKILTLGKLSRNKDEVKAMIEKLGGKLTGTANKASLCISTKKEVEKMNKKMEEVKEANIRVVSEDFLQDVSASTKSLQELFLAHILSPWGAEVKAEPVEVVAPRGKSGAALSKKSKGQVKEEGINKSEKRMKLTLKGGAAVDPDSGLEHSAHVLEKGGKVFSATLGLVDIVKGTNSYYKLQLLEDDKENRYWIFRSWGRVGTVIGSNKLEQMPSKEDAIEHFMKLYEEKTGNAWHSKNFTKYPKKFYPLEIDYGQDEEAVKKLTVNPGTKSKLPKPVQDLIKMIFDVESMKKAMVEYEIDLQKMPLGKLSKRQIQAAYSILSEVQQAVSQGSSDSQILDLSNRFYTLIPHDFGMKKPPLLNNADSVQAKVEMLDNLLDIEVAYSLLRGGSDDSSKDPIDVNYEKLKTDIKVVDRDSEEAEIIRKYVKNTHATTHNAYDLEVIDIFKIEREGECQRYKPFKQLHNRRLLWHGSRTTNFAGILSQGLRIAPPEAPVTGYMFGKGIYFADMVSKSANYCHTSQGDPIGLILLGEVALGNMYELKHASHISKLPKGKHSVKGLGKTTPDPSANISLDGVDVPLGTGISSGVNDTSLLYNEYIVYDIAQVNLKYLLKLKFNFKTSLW
Sequence of Poly [ADP-ribose] polymerase 2 (Q9UGN5 whole entry): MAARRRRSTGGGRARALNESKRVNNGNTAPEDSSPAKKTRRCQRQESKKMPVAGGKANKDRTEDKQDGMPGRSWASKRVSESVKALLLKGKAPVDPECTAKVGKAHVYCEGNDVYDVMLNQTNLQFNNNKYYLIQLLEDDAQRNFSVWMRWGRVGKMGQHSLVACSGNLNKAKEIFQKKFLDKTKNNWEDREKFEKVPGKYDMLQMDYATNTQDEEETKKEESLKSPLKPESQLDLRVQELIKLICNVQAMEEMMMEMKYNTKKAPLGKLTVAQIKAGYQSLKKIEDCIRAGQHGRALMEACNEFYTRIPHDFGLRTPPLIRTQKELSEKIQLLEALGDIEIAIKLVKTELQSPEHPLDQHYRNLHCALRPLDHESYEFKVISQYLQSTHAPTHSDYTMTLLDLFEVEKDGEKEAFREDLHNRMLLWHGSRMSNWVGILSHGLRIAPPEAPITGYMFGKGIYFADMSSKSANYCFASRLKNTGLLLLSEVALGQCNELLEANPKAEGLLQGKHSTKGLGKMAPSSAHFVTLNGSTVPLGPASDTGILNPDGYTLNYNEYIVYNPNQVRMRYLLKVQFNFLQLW
Sequence of Cytochrome P450 2D6 (P10635 whole entry): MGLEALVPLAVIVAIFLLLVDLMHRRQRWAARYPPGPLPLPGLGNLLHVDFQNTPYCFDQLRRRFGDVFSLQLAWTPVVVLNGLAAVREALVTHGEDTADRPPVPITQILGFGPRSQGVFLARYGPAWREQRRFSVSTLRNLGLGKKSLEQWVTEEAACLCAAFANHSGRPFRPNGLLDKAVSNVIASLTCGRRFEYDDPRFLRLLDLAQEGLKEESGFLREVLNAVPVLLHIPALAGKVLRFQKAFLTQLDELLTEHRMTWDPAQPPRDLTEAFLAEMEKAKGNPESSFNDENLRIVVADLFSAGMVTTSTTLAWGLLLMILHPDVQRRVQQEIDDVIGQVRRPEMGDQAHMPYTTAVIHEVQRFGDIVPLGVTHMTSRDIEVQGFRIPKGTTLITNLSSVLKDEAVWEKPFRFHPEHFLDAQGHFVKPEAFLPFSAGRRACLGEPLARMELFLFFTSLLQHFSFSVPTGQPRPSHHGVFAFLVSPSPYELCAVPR

## C[C@@H]1c2cccc(C(N)=O)c2C(=O)N1C1CCN(C2CCCCC2)CC1
[1]
  pKd: 5.75
[2]
  pIC50: 6.79
[3]
  pKd: 5.88

## Cn1nnc2c(C(N)=O)ncn2c1=O [TEMOZOLOMIDE]
CAPAN-1 [4]
  inhibition in vivo at 62.5 mg/kg: 46%
[5]
  Activity: 8%

## C[C@H]1c2cccc(C(N)=O)c2C(=O)N1C1CCN(C2CCCCC2)CC1
CAPAN-1 [6]
  inhibition in vivo at 80 mg/kg: 48%
In vitro [7]
  CLint scaled at 1.5 h: 5 mL/min/kg
[8]
  permeability: 0%
[9]
  Cmax: 4900 nM
In vitro [10]
  CLint scaled at 0.5 h: 5 mL/min/kg
[11]
  Activity: 6%
[12]
  bioavailability: 78.3%
[13]
  solubility: > 225 µM
In vitro [14]
  fraction unbound: 0.13
[1]
  pKd: 7.80
[2]
  pIC50: 7.57
[15]
  Activity: 17%
[3]
  pKd: > 7.52
[16]
  Cmax: 1400 nM
[17]
  Papp at 4 h, 10 µM: 27.3 ×10⁻⁶ cm/s
[18]
  pKd: < 5.00
Cytochrome P450 2B6
  pIC50: < 4.51
[19]
  half-life: 2.6 h
[20]
  AUC(0-inf): 8.2 µM·h
[21]
  AUC(0-inf): 4.9 µM·h
[22]
  pKd: < 5.00
[23]
  pKd: < 5.00
[24]
  half-life: 2.1 h
Cytochrome P450 2D6
  pIC50: < 4.51

## CC1c2cccc(C(N)=O)c2C(=O)N1C1CCN(C2CCCCC2)CC1 (racemic)
In vitro [7]
  CLint scaled at 1.5 h: 5 mL/min/kg
[25]
  half-life: 1.8 h
[8]
  permeability: 8%
In vitro [10]
  CLint scaled at 0.5 h: 5 mL/min/kg
[12]
  bioavailability: 100%
[13]
  solubility: 140 µM (≈ 49.8 µg/mL)
In vitro [14]
  fraction unbound: 0.05
[2]
  pIC50: 7.30
[3]
  pKd: > 7.52
[16]
  Cmax: 2500 nM
[17]
  Papp at 4 h, 10 µM: 39.4 ×10⁻⁶ cm/s
[26]
  Cmax: 2500 nM
[18]
  pKd: < 5.00
Cytochrome P450 2B6
  pIC50: 5.31
[27]
  AUC(0-inf): 6.3 µM·h
[19]
  half-life: 3.1 h
[21]
  AUC(0-inf): 13.5 µM·h
[22]
  pKd: < 5.00
[23]
  pKd: < 5.00
In vivo
  Vd at 24 h: 3.6 L/kg
Cytochrome P450 2D6
  pIC50: 6.22

## CC1c2cc(F)cc(C(N)=O)c2C(=O)N1C1CCN(C2CCCCC2)CC1 (racemic)
[2]
  pIC50: 6.19
